Blank lines part the entries; values can stand above or below the compound they belong to. The source made the active and inactive calls. No cut-off for these calls is given here.
Key:
[1] = target: Alpha-2A adrenergic receptor (Homo sapiens) (UniProt P08913); experiment: Inhibition of human Adrenergic alpha 2A receptor at 1 uM relative to control
[2] = test system: Cord blood cell; experiment: Cytotoxicity against human Cord blood cell habouring TLS-ERG fusion protein assessed as reduction in cell viability at 1 to 5 uM incubated for 14 days by resazurin dye based […] assay; format: functional; settings: dose 1-5 µM, time 14.0 day
Outline: (§1)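 Transformed human cord blood cells were cultured with DMSO or inhibitor at 1 and 5 μM for 14 days. Resazurin (0.1 mg ml−1) was added for 4 h and resorufin fluorescence was read. Data are from at least two independent experiments, each with three repeats, shown as s.e. of the mean.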

[3] = target: Prostaglandin E2 receptor EP4 subtype (Homo sapiens) (UniProt P35408); experiment: Inhibition of human EP4 receptor at 1 uM relative to control
[4] = target: Alpha-1A adrenergic receptor (Rattus norvegicus) (UniProt P43140); experiment: Inhibition of rat Adrenergic alpha 1A receptor at 1 uM relative to control
[5] = species on record: Rattus norvegicus; experiment: Inhibition of rat central GABAA receptor at 1 uM by flunitrazepam radioligand binding assay relative to control
[6] = target: Adenosine receptor A1 (Homo sapiens) (UniProt P30542); experiment: Inhibition of human Adenosine A1 receptor at 1 uM relative to control
[7] = species on record: Homo sapiens; experiment: Inhibition of human nicotinic acetylcholine at 1 uM relative to control
[8] = species on record: Rattus norvegicus; experiment: Inhibition of rat Calcium 2 channel L, dihydropyridine site at 1 uM relative to control
[9] = target: Histone-lysine N-methyltransferase SETDB1 (Homo sapiens) (UniProt Q15047); experiment: Inhibition of SETDB1 (unknown origin) using H3 1-25 peptide in presence of SAM
Outline: (§2)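 Radiometric methyltransferase panel in which 3H-SAM, at or below each enzyme's Km, methylates biotinylated peptide substrates. They were quenched with 7.5 M guanidine-HCl, diluted, captured on streptavidin flash plates for 1 h, and counted by scintillation.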

[10] = target: Adenosine receptor A2a (Homo sapiens) (UniProt P29274); experiment: Inhibition of human Adenosine 2A receptor at 1 uM relative to control
[11] = target: Muscarinic acetylcholine receptor M2 (Homo sapiens) (UniProt P08172); experiment: Inhibition of human muscarinic acetylcholine M2 receptor at 1 uM relative to control
[12] = target: Beta-2 adrenergic receptor (Homo sapiens) (UniProt P07550); experiment: Inhibition of human Adrenergic beta 2 receptor at 1 uM relative to control
[13] = test system: Cord blood cell; experiment: Cytotoxicity against human Cord blood cell habouring MIL-AF9 fusion protein assessed as reduction in cell viability at 1 to 5 uM incubated for 14 days by resazurin dye based […] assay; format: functional; settings: dose 1-5 µM, time 14.0 day; outline: as §1
[14] = target: Sigma non-opioid intracellular receptor 1 (Homo sapiens) (UniProt Q99720); experiment: Inhibition of human sigma 1 receptor at 1 uM relative to control
[15] = target: Alpha-1B adrenergic receptor (Rattus norvegicus) (UniProt P15823); experiment: Inhibition of rat Adrenergic alpha 1B receptor at 1 uM relative to control
[16] = Apparent permeability across basolateral to apical side in human Caco-2 cells at 10 uM incubated for 90 mins at pH 7.4 by LC/MS analysis; format: ADME, cell-based; settings: Caco-2, pH 7.4
[17] = target: N-lysine methyltransferase KMT5A (Homo sapiens) (UniProt Q9NQR1); experiment: Inhibition of SETD8 (unknown origin) using […] in presence of SAM; outline: as §2
[18] = test system: MOLM-13; experiment: Downregulation of H3K79me2 in human MOLM-13 cells at 1 uM by immuno blot analysis; format: functional, cell-based; settings: time 3-7 day, TDE = time-dependent effect
Outline: (§3)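 Exponentially growing Molm13 cells were plated at 2 × 10^5 per well in 2 ml and exposed to 1 μM compound or DMSO for the indicated times. Extracted histones (3 μg) were run on 10% Bis-Tris gels and transferred to nitrocellulose. Blots were probed with primary antibody (1:1000 in 5% milk/TBS-T), then anti-rabbit secondary, with chemiluminescent detection.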

[19] = target: DNA (cytosine-5)-methyltransferase 1 (Homo sapiens) (UniProt P26358); experiment: Inhibition of DNMT1 (unknown origin) using ds-DNA peptide in presence of SAM; outline: as §2
[20] = target: Histone-lysine N-methyltransferase KMT5B (Homo sapiens) (UniProt Q4FZB7); experiment: Inhibition of […] (unknown origin) using H4 K20Me1 peptide in presence of SAM; outline: as §2
[21] = target: T1, Protein arginine N-methyltransferase 5 (Homo sapiens, UniProt O14744); experiment: Inhibition of PRMT5 (unknown origin) using H4 1-24 peptide in presence of SAM; outline: as §2
[22] = species on record: Homo sapiens; experiment: Inhibition of PRC2 (unknown origin) using H3 21-44 peptide in presence of SAM; outline: as §2
[23] = target: Histamine H1 receptor (Homo sapiens) (UniProt P35367); experiment: Inhibition of human histamine H1 receptor at 1 uM relative to control
[24] = cells; settings: Homo sapiens, MCF-10A
[25] = target: Histone-lysine N-methyltransferase SETD7 (Homo sapiens) (UniProt Q8WTS6); experiment: Inhibition of SETD7 (unknown origin) using H3 1-25 peptide in presence of SAM; outline: as §2
[26] = target: Glutamate NMDA receptor (Rattus norvegicus) (UniProt P35439+Q00959+Q00960+Q00961+Q62645+Q8VHN2+Q9R1M7); experiment: Inhibition of rat NMDA glutamate receptor at 1 uM relative to control; format: protein-complex assay
[27] = target: Mu-type opioid receptor (Homo sapiens) (UniProt P35372); experiment: Inhibition of human MOP receptor at 1 uM relative to control
[28] = target: 5-hydroxytryptamine receptor 2B (Homo sapiens) (UniProt P41595); experiment: Inhibition of human 5HT2B receptor at 1 uM relative to control
[29] = target: Histone-lysine N-methyltransferase 2A (Homo sapiens) (UniProt Q03164); experiment: Inhibition of MLL (unknown origin) using H3 1-25 peptide in presence of SAM; outline: as §2
[30] = species on record: Rattus norvegicus; experiment: Inhibition of rat central GABAA receptor at 1 uM by muscimol radioligand binding assay relative to control
[31] = target: Protein arginine N-methyltransferase 3 (Homo sapiens) (UniProt O60678); experiment: Inhibition of PRMT3 (unknown origin) using H3 1-24 peptide in presence of SAM; outline: as §2
[32] = target: D(1A) dopamine receptor (Homo sapiens) (UniProt P21728); experiment: Inhibition of human dopamine D1 receptor at 1 uM relative to control
[33] = target: T2, Histone-lysine N-methyltransferase, H3 lysine-79 specific (Homo sapiens, UniProt Q8TEK3); experiment: Binding affinity to recombinant N-terminal DOT1L (1 to 420 residues) (unknown origin) expressed in Escherichia coli (DE3) assessed as dissociation constant by surface plasmon resonance assay
[34] = target: Cannabinoid receptor 1 (Homo sapiens) (UniProt P21554); experiment: Inhibition of human CB1R at 1 uM relative to control
[35] = test system: MV4-11; experiment: Downregulation of H3K79me2 in human MV4-11 cells habouring MLL/AF4 fusion protein measured upto 48 hrs by immuno blot analysis; format: functional, cell-based
[36] = target: Histone-lysine N-methyltransferase EHMT2 (Homo sapiens) (UniProt Q96KQ7); experiment: Inhibition of G9a (unknown origin) using H3 1-25 peptide in presence of SAM; outline: as §2
[37] = target: Histone-lysine N-methyltransferase SUV39H2 (Homo sapiens) (UniProt Q9H5I1); experiment: Inhibition of SUV39H2 (unknown origin) using H3 1-25 peptide in presence of SAM; outline: as §2
[38] = target: Histone-lysine N-methyltransferase KMT5C (Homo sapiens) (UniProt Q86Y97); experiment: Inhibition of SUV420H2 (unknown origin) using H4 K20Me1 peptide in presence of SAM; outline: as §2
[39] = species on record: Homo sapiens; experiment: Inhibition of human nicotinic acetylcholine alpha at 1 uM relative to control
[40] = target: T2, Histone-lysine N-methyltransferase, H3 lysine-79 specific; experiment: Binding affinity to recombinant N-terminal DOT1L (1 to 420 residues) (unknown origin) expressed in Escherichia coli (DE3) assessed as dissociation constant by SPR analysis
[41] = cells; settings: Homo sapiens, A-431
[42] = target: Histone-lysine N-methyltransferase EHMT1 (Homo sapiens) (UniProt Q9H9B1); experiment: Inhibition of EHMT1 (unknown origin) using H3 1-25 peptide in presence of SAM; outline: as §2
[43] = species on record: Rattus norvegicus; experiment: Inhibition of rat central imidazoline receptor 2 at 1 uM relative to control
[44] = test system: MOLM-13; experiment: Downregulation of H3K79me2 in human MOLM-13 cells measured for 3 to 7 days by immuno blot analysis; format: functional, cell-based; settings: dose 1.0 µM, time 3-7 day; outline: as §3
[45] = Apparent permeability across apical to basolateral side in human Caco-2 cells at 10 uM incubated for 90 mins at pH 7.4 by LC/MS analysis; format: ADME, cell-based; settings: Caco-2, pH 7.4
[46] = test system: MOLM-13; experiment: Inhibition of HOXA9 level in human MOLM-13 cells at 1 uM measured after 7 days by SYBR green staining based PCR analysis; format: functional, cell-based; settings: time 7.0 day
Outline: (§4)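 RNA was extracted with Qiazol and reverse-transcribed. SYBR green qPCR used gene-specific primer pairs for HOXA9 and Meis1.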

[47] = test system: MOLM-13; experiment: Inhibition of Meis1 level in human MOLM-13 cells at 1 uM measured after 7 days by SYBR green staining based PCR analysis; format: functional, cell-based; settings: time 7.0 day; outline: as §4
[48] = target: hERG (KCNH2) (Homo sapiens, UniProt Q12809); experiment: Inhibition of human ERG at 1 uM relative to control; format: toxicity
[49] = target: Muscarinic acetylcholine receptor M3 (Homo sapiens) (UniProt P20309); experiment: Inhibition of human muscarinic acetylcholine M3 receptor at 1 uM relative to control
[50] = target: Sodium-dependent noradrenaline transporter (Homo sapiens) (UniProt P23975); experiment: Inhibition of human norepinephrine transporter at 1 uM relative to control
[51] = target: D(2) dopamine receptor (Homo sapiens) (UniProt P14416); experiment: Inhibition of human dopamine D2s receptor at 1 uM relative to control
[52] = target: Beta-1 adrenergic receptor (Homo sapiens) (UniProt P08588); experiment: Inhibition of human Adrenergic beta1 receptor at 1 uM relative to control
[53] = target: T1, Protein arginine N-methyltransferase 5; experiment: Inhibition of human PRMT5; outline: as §2
[54] = target: T2, Histone-lysine N-methyltransferase, H3 lysine-79 specific; experiment: Inhibition of recombinant N-terminal DOT1L (1 to 420 residues) (unknown origin) expressed in Escherichia coli (DE3) using [3H]-SAM as substrate preincubated for 30 mins followed by substrate addition and measured after 2 hrs by Topcount reader analysis

T1 sequence (O14744 whole entry): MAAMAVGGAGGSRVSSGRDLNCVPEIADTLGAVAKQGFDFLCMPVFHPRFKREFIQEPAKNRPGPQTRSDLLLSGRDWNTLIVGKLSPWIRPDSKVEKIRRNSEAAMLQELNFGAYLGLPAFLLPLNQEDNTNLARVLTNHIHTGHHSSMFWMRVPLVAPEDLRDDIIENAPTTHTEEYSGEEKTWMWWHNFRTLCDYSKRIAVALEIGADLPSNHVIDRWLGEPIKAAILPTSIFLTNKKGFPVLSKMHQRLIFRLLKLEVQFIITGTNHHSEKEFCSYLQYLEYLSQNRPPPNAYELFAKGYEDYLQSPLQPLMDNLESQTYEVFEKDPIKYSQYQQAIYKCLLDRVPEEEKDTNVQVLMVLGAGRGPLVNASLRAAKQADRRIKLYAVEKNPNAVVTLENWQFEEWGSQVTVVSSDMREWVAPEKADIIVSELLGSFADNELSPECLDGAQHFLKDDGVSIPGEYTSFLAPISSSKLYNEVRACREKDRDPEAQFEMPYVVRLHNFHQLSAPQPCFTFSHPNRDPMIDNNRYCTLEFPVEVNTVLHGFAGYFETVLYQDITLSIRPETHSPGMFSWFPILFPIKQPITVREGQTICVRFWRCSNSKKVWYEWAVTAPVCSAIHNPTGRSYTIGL
T2 sequence (Q8TEK3 whole entry, the tested form may be a part): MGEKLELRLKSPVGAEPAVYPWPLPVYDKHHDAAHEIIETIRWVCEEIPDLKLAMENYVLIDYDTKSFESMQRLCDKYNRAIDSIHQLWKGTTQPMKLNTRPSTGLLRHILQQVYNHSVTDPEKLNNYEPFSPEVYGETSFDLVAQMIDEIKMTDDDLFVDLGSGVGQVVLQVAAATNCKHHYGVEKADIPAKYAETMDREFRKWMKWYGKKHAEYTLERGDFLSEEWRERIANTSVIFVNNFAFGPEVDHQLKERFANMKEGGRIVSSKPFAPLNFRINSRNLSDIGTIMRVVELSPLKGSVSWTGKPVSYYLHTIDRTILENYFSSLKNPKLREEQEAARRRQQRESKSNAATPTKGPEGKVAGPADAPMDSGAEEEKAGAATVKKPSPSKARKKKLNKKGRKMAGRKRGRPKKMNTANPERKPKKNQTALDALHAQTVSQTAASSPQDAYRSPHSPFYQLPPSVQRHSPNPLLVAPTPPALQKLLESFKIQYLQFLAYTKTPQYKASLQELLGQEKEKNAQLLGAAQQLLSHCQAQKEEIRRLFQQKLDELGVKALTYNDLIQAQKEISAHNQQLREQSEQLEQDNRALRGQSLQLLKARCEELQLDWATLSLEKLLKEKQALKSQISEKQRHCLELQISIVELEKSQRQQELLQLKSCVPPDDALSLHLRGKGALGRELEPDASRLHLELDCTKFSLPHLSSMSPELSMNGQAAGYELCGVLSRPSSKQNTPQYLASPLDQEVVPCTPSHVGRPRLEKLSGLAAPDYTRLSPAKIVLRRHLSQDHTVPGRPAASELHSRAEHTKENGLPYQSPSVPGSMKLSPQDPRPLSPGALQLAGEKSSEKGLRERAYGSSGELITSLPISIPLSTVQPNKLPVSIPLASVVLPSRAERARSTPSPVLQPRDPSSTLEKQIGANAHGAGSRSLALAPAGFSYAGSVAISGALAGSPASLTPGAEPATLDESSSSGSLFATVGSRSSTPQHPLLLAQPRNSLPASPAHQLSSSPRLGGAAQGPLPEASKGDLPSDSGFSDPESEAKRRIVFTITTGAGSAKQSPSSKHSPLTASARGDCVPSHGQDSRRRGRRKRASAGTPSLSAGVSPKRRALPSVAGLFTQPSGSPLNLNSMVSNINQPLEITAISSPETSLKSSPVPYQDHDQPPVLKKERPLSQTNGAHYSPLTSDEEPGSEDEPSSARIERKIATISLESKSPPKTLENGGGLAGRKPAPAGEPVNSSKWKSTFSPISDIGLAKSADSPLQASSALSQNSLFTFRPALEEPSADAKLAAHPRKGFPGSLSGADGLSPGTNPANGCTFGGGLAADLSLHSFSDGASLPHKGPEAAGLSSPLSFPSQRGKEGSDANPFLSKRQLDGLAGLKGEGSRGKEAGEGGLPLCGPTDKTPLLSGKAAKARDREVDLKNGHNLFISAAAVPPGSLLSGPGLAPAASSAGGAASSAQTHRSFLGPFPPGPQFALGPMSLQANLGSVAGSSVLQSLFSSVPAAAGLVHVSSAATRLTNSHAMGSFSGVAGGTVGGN
Chain of Histone-lysine N-methyltransferase KMT5B (Homo sapiens) (Q4FZB7 whole entry, looked up): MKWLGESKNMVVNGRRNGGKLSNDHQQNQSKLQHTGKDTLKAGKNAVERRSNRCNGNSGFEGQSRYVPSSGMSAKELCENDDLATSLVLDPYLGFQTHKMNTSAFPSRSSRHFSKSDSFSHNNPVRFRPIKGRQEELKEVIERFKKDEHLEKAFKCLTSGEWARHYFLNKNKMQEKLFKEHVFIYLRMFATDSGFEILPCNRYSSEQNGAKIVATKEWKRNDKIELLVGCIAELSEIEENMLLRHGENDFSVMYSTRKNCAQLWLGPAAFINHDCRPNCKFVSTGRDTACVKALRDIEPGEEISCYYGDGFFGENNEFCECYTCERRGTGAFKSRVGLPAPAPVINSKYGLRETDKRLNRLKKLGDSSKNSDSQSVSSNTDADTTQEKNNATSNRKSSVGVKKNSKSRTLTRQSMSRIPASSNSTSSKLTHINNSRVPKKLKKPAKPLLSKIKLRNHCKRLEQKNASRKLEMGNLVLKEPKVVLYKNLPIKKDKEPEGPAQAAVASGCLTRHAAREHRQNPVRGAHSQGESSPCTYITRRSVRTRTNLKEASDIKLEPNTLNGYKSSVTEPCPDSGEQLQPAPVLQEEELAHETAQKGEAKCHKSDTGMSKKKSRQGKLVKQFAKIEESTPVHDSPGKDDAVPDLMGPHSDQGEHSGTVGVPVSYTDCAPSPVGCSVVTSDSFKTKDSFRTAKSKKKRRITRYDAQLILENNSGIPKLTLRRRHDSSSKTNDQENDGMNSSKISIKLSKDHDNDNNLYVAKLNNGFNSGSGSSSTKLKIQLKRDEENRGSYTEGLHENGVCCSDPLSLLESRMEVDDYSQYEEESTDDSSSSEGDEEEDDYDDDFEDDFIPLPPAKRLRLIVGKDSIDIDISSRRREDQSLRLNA
Chain of Histone-lysine N-methyltransferase KMT5C (Homo sapiens) (Q86Y97 whole entry, looked up): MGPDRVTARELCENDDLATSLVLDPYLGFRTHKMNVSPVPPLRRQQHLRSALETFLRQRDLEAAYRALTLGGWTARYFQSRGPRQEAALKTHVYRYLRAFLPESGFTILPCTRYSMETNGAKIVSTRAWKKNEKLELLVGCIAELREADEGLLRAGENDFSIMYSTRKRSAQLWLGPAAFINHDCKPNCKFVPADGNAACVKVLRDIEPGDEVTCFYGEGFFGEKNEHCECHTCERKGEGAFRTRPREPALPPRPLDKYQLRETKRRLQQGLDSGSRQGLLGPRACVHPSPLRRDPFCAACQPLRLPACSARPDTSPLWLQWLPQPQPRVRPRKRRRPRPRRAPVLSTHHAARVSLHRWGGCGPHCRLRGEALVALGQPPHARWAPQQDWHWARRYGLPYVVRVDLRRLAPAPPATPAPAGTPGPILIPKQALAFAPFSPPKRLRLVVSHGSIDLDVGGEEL
Chain of Histone-lysine N-methyltransferase SUV39H2 (Homo sapiens) (Q9H5I1 whole entry): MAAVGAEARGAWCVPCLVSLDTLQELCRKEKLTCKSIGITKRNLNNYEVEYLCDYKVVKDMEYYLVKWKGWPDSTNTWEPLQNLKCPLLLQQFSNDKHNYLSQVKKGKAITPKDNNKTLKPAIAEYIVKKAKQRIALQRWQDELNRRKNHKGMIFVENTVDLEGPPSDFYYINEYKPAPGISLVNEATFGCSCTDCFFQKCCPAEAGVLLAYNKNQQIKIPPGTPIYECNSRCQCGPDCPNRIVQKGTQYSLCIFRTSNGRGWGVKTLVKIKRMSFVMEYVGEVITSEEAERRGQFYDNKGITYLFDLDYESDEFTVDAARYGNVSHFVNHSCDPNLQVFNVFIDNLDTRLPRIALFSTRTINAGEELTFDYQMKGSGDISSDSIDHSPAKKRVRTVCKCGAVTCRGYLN
Chain of Protein arginine N-methyltransferase 3 (Homo sapiens) (O60678 2-531 limits assumed): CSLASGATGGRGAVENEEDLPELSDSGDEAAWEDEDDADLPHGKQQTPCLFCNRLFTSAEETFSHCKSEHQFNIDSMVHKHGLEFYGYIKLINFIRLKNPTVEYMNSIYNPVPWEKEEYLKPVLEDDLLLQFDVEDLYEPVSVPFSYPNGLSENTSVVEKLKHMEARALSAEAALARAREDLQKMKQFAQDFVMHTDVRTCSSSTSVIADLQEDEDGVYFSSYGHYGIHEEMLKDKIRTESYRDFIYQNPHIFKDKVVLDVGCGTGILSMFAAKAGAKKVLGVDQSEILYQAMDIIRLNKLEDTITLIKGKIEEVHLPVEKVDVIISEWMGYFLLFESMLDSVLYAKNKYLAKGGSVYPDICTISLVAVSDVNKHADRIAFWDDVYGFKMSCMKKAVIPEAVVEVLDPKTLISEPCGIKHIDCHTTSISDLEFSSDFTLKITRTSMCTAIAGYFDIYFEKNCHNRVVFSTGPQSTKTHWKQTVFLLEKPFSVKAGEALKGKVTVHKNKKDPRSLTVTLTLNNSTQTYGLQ
Chain of N-lysine methyltransferase KMT5A (Homo sapiens) (Q9NQR1 whole entry): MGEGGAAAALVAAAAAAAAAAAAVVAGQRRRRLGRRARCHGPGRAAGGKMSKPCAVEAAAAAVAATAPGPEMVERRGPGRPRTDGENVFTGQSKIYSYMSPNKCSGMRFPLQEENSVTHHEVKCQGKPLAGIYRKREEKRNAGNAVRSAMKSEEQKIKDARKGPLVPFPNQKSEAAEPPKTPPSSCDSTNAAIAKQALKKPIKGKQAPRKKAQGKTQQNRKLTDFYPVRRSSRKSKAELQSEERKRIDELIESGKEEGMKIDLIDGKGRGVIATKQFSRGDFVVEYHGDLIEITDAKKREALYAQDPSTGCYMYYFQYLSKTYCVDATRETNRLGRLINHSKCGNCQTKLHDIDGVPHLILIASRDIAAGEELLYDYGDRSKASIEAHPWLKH

SMILES: CC(C)N(CCCNC(=O)Nc1ccc(C(C)(C)C)cc1)C[C@H]1O[C@@H](n2cc(Br)c3c(N)ncnc32)[C@H](O)[C@@H]1O
inhibition [1]: 7%
Activity [2]: inactive
inhibition [3]: -5%
inhibition [4]: 22%
inhibition [5]: 8%
inhibition [6]: -4%
inhibition [7]: 13%
inhibition [8]: 2%
inhibition [9]: inactive
inhibition [10]: 0%
inhibition [11]: 7%
inhibition [12]: -1%
Activity [13]: Active
inhibition [14]: -10%
inhibition [15]: 17%
Papp B→A at 1.5 h, 10 µM [16]: 10.6 ×10⁻⁶ cm/s
inhibition [17]: inactive
Activity [18]: Tde
inhibition [19]: inactive
inhibition [20]: inactive
inhibition [21]: inactive
inhibition [22]: inactive
inhibition [23]: -1%
IC50 [24]: 8.8 nM
inhibition [25]: inactive
inhibition [26]: 0%
inhibition [27]: -3%
inhibition [28]: 8%
inhibition [29]: inactive
inhibition [30]: 19%
inhibition [31]: inactive
inhibition [32]: 7%
Kd [33]: 0.06 nM
inhibition [34]: 5%
Activity [35]: Active
inhibition [36]: inactive
inhibition [37]: inactive
inhibition [38]: inactive
inhibition [39]: -1%
Kd [40]: 0.0561 nM
IC50 [41]: 2.65 nM
inhibition [42]: inactive
inhibition [43]: 10%
Activity [44]: Dose-Dependent Effect
Papp A→B at 1.5 h, 10 µM [45]: 5.7 ×10⁻⁶ cm/s
inhibition [46]: Active
inhibition [47]: Active
inhibition at 1 µM [48]: -15%
inhibition [49]: 19%
inhibition [50]: 13%
inhibition [51]: -3%
inhibition [52]: -1%

inhibition [9]: inactive
Papp B→A at 1.5 h, 10 µM [16]: 5.4 ×10⁻⁶ cm/s
inhibition [17]: inactive
inhibition [19]: inactive
inhibition [20]: inactive
inhibition [21]: inactive
inhibition [22]: inactive
IC50 [53]: 500 nM
inhibition [25]: inactive
inhibition [29]: inactive
inhibition [31]: inactive
inhibition [36]: inactive
inhibition [37]: inactive
inhibition [38]: inactive
IC50 [41]: 264 nM
inhibition [42]: inactive
SMILES: CC(C)N(CCCNC(=O)Nc1ccc(C(C)(C)C)cc1)C[C@H]1O[C@@H](n2ccc3c(N)ncnc32)[C@H](O)[C@@H]1O
Activity [18]: Tde
IC50 [24]: 84 nM
Activity [35]: Active
Activity [44]: Dose-Dependent Effect

IC50 ([54]; read-out: IC50): 40.3 nM
Kd [33]: 26.9 nM
Kd [40]: 26.9 nM
SMILES: Cc1ccc(NC(=O)NCCCN(C[C@H]2O[C@@H](n3cnc4c(N)ncnc43)[C@H](O)[C@@H]2O)C(C)C)cc1
Activity [35]: Active

IC50 [54]: Not Active
SMILES: CC(C)N(CCCNC(=O)c1ccc(C(C)(C)C)cc1)C[C@H]1O[C@@H](n2cnc3c(N)ncnc32)[C@H](O)[C@@H]1O

Source: ChEMBL document CHEMBL5653612, “Catalytic site remodelling of the DOT1L methyltransferase by selective inhibitors” (Nat Commun, 2012)
